For this experiment, the target named is T1, OR2C1 (Homo sapiens) (UniProt O95371).
T1 sequence (whole entry): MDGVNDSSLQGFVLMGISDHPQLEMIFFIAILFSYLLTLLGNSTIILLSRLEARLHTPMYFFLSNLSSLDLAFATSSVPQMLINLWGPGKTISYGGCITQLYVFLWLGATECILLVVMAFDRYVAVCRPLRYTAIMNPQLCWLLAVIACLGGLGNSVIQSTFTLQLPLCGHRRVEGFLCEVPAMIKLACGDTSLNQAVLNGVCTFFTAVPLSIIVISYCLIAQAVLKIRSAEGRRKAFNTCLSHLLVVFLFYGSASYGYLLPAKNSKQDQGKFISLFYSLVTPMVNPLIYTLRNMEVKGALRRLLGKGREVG
Particulars: stereoisomer not certain. Summed up: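 Transient luciferase assays in mammalian cell lines were common, though methods varied by source. The values come from published papers and their supplementary material, with extra details from the original authors when needed. Responsive refers to a measured signal the original authors judged statistically different from baseline, and non-responsive (inactive) to the remainder.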
For `CCCCCCCCC(=O)O`, the “odorant receptor agonist call” value is “inactive”.

With `CCCCCCCCS`, the “odorant receptor agonist call” value is “active”.

For `C=C(C)C1CCC(C)C(=O)C1` (centres undefined), the “odorant receptor agonist call” value was “inactive”.

Turning to `CC12CCC(CC1=O)C2(C)C` (centres undefined), the “odorant receptor agonist call” value was “inactive”.

Regarding `CCCCOC(=O)C(C)OC(=O)CCC` (centres undefined), the “odorant receptor agonist call” value was “inactive”.

Turning to `CCCCC(=O)CC`, the “odorant receptor agonist call” value was “inactive”.

With `CCC(C(=O)O)c1ccccc1` (centres undefined), the “odorant receptor agonist call” value was “inactive”.

Regarding `O=C1Cc2ccccc2O1`, the “odorant receptor agonist call” value is “inactive”.

Turning to `CCC(=O)O`, the “odorant receptor agonist call” value is “inactive”.

Regarding `CCCCCCCC(C)=O`, the “odorant receptor agonist call” value was “inactive”.

For the molecule `CCCCCC(=O)CC`, the “odorant receptor agonist call” value is “inactive”.

For the molecule `CCCCCCCC(=O)[O-].[H+]`, the “odorant receptor agonist call” value was “inactive”.

For the molecule `CCCC(=O)C(C)=O`, the “odorant receptor agonist call” value is “inactive”.

In the case of `CCCC(C)=O`, the “odorant receptor agonist call” value was “inactive”.

With `CCOC(=O)C(C)C`, the “odorant receptor agonist call” value is “inactive”.

Take `CC(C)=CCCC(C)CCO` (centres undefined): the “odorant receptor agonist call” value is “inactive”.

With `CCCCCCC(=O)[O-].[H+]`, the “odorant receptor agonist call” value is “inactive”.

Consider `COc1cc(C(=O)O)ccc1O`, for which the “odorant receptor agonist call” value is “inactive”.

Take `CCC(=O)C(=O)CC`: the “odorant receptor agonist call” value was “inactive”.

For the molecule `CC(=O)OCC=C(C)C`, the “odorant receptor agonist call” value is “inactive”.

`CCCCCC=O`: the “odorant receptor agonist call” value is “inactive”.

For the molecule `CCCCCO`, the “odorant receptor agonist call” value was “inactive”.

For `CCCCCC1=C(C)CCC1=O`, the “odorant receptor agonist call” value was “inactive”.

As for `CCCCC(=O)O`, the “odorant receptor agonist call” value is “inactive”.

For `CCCCC(C)=O`, the “odorant receptor agonist call” value is “inactive”.

In the case of `CCCCCCCCCCO`, the “odorant receptor agonist call” value was “inactive”.

As to `CCCCCCCCO`, the “odorant receptor agonist call” value was “inactive”.

For the molecule `c1ccccc1`, the “odorant receptor agonist call” value is “inactive”.

Consider `CCCCOC=O`, for which the “odorant receptor agonist call” value was “inactive”.

Source of the values: the M2OR odorant receptor database.
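Further: active if original authors judged signal statistically different from baseline.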
